From PubChem
UBC13 inh: human UBC13 polyubiquitination inhibition. 0.47% of 330,000 active. UBC13 polyubiquitin chain formation, TR-FRET. P61088. inhibition, % at 20 µM. AID 485273; in the data active = inhibition above about 45%, passing the limit was not always enough; inconclusive = no clear call, values can overlap the other calls
Target sequence (P61088 whole entry, looked up): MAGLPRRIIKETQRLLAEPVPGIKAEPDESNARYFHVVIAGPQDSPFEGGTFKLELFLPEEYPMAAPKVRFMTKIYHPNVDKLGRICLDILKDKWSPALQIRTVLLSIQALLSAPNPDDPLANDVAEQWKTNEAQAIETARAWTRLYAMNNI
AI-2 QS modul: modulates the Vibrio harveyi AI-2 quorum sensing system; Vibrio harveyi JMH597 AI-2 luminescence/OD600 ratio, 9 h; stronger effect = lower value; strain lacks LuxN and CqsS sensors; 0 = neutral-control median; 0.4% of 300,000 active; AID 2094; activity change, % at 7.5 µM; in the data active = activity change below about -75%, passing the limit was not always enough; inconclusive = no clear call, values can overlap the other calls;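 note: luminescence divided by OD600 gain over 9 h not by final OD600 alone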
PP1 inh: blocks human PP1-alpha phosphatase, a PP5 counter-screen | P62136 | purified PP1alpha, OMFP fluorescence | inhibition, % at 6.7 µM | 0.9% of 320,000 active;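 active = inhibition above the mean inhibition of all tested compounds plus 3 SD, computed separately for each screening campaign, cut at about 15% in these data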
Target sequence (P62136 whole entry, looked up): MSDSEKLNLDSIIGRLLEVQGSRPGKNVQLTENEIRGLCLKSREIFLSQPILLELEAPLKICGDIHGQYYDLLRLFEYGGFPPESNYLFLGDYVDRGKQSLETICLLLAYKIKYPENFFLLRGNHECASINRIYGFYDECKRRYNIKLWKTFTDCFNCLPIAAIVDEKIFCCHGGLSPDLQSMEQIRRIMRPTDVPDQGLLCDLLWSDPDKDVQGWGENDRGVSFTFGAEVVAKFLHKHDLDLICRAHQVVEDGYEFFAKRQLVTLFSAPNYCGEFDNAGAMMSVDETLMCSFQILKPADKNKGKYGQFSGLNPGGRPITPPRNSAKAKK
T cruzi repl: T. cruzi replication inhibition; T. cruzi beta-gal in NIH3T3, luminescence, 90 h; inhibition, % (concentration not given with the values); 1.4% of 300,000 active; AID 1885;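 active = mean inhibition across valid replicates above about 55%, limit read from the data; inconclusive = mean below that limit but half or more replicates reach it; inactive = mean below it, under half of replicates reach it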;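 note: signal also drops with host cell toxicity which is not excluded here; higher percent means less beta-gal luminescence so fewer parasites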
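assay system = mouse NIH/3T3 fibroblasts infected with β-gal-expressing T. cruzi Tulahuen C4 | input = 5,000 NIH/3T3 host cells per well | buffer or medium = DMEM plus 2% FBS | timing = 3 h host attachment, then at least 90 h co-culture | measured by = GalScreen luminescence, 60 min | evaluation = luminescence reflecting intracellular parasite burden, expressed as percent inhibition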
p-CIP stab down: lowers stability of the mouse p/CIP coactivator protein; Q05BA5; F442A p/CIP-EGFP cells, EGFP fluorescence, 16 h; decrease of EGFP signal, % at 10 µM; 0.01% of 290,000 active; AID 1984;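 active = EGFP signal decrease of at least 30% at 10 µM or well 3 SD below plate mean, unless failing retest; inactive = the rest, including hits failing retest or dose response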
Numbers stand for hits; - = inactive; ? = inconclusive; . = no result shown; ! = not confirmed by another sample. This is a sample that favours compounds with a hit; in the whole collection about 2.8% have one here.

SMILES	UBC13 inh	AI-2 QS modul	PP1 inh	T cruzi repl	p-CIP stab down
COc1ccc(CNC(=O)CN(Cc2ccccc2)S(=O)(=O)c2ccc(Cl)cc2)cc1	-	-	-	74.2	-
CCOC(=O)N1CCN(CCC(=O)Nc2cccc(Br)c2)CC1	-	-	17.5!	-	-
Cc1ccc(CNC(=O)C2CCC(=O)N(Cc3cccc(C(F)(F)F)c3)C2)o1 (stereo unspecified)	-	-	-	-	-
COc1ccc(C2/C(=C(/O)c3ccc(C)cc3)C(=O)C(=O)N2c2ccccn2)cc1OC (stereo unspecified)	-	-	-	-	-
O=C(NCc1ccccc1)C1CCCN(S(=O)(=O)c2ccc(F)cc2)C1 (stereo unspecified)	-	-	-	-	-
O=C(NCC(c1cccnc1)N1CCN(c2ccccc2F)CC1)OCc1ccccc1 (stereo unspecified)	-	-	-	56.3	-
COc1cc(CNc2ccc(N3CCCC3)cc2)cc(Cl)c1OC	-	-	-	73	-
CCc1ccc(NC2=NCC(c3ccccc3)S2)cc1 (stereo unspecified)	-	-95	-	-	-
Cc1cccc2cc(CN(Cc3ccco3)C(c3nnnn3CCc3ccccc3)C(C)C)c(=O)[nH]c12 (stereo unspecified)	-	-	15.6	-	-
CNCCCOc1ccc(Cl)cc1C(C)(C)C	-	-	-	55	-
C=C(C)[C@@H]1CC=C(CN2CCN(Cc3ccccc3)CC2)CC1	-	-	-	-	-
O=C(Nc1ccc(-c2nc3ccccc3[nH]2)cc1)c1ccc2c(c1)OCO2	-	-	15	-	-
Cn1c(SCC(=O)N2c3ccccc3Sc3ccccc32)nc2ccccc21	-	-	-	58.8	-
COc1ccccc1CC(=O)Nc1ccc(-c2noc(COc3ccc(Cl)c(C)c3)n2)cc1	-	-	-	-	-
CCOc1ccc(C(=O)C[n+]2cccc3cc(C)ccc32)cc1	-	-	-	68	-
COc1ccccc1CNc1ccc(N2CCCCC2)cc1	-	-	-	65	-
COC(=O)C(Cc1ccc(O)cc1)NC(=O)c1ccc2c(c1)OCCO2 (stereo unspecified)	-	-	-	-	-
O=C(NC(c1ccc(Cl)cc1)c1cc(Cl)c2cccnc2c1O)c1cccnc1 (stereo unspecified)	.	-	-	58.2	-
C/C(=N\NC(=O)COc1ccccc1-c1ccccc1)c1ccc(O)cc1O	-	-	-	77	-
O=C(NCc1ccccn1)C(=O)NCC1OCCCN1S(=O)(=O)c1cc(F)ccc1F (stereo unspecified)	-	-	-	-	-
COc1ccc2[nH]c(C(O)(Cc3cccnc3)Cc3cccnc3)cc2c1	-	-	-	57	-
COc1ccc(CC(=O)NC(c2ccccc2)c2ccc(C)cc2)c(OC)c1 (stereo unspecified)	-	-	-	-	-
COc1ccc(CNC(=O)c2ccc3ccccc3n2)cc1	-	-	17	-	-
CN1CCN(c2ccc(S(=O)(=O)N3CCCCC3)cc2NC(=O)COc2ccc([N+](=O)[O-])cc2)CC1	-	-	-	58.1	.
COc1cc(S(=O)(=O)NCCCn2ccnc2)ccc1Cl	-	-	-	-	-
SMILES	UBC13 inh	AI-2 QS modul	PP1 inh	T cruzi repl	p-CIP stab down
CCCNC(=O)c1ccc(COc2ccc(CCC)cc2OC)o1	-	-	-	-	-
N=c1c2c(n(Cc3ccc(F)cc3)c3c1CCC3)CCCC2	-	-	-	63	-
C(=N\Nc1nc2ccccc2[nH]1)/c1ccc2ncccc2c1	-	-	-	-	-
O=C(N/N=C/c1ccc([N+](=O)[O-])o1)C1CCCC1	-	?	-	72	-
COc1ccc(S(=O)(=O)NCC(c2cccnc2)N2CCN(c3ccccc3)CC2)cc1C (stereo unspecified)	-	-	-	63	-
CN(c1ccccc1)c1nc(N)c([N+](=O)[O-])c(Nc2ccccc2F)n1	-	-	-	-	-
O=C(Nc1ccc(Cl)cc1)N(Cc1cccnc1)Cc1ccco1	-	-	-	61	-
O=S(=O)(NCC(c1cccnc1)N1CCN(Cc2ccccc2)CC1)c1ccc(Cl)cc1 (stereo unspecified)	-	-	-	58	-
N#Cc1nc(-c2ccc(F)cc2)oc1NCc1ccco1	-	-	-	-	-
C/C(=N\O)C(C)(C)Nc1ccc(Cl)cc1	-	-	-	-	-
N#Cc1nc(-c2cccs2)oc1NCc1ccccc1Cl	-	-	-	-	-
Cc1cc(N2CCN(C)CC2)nc2ccc(NC(=S)N3CCCCC3)cc12	.	-	.	-	-
COc1ccc(S(=O)(=O)NCC(c2cccnc2)N2CCN(c3ccc(F)cc3)CC2)cc1C (stereo unspecified)	.	-	.	-	-
COc1ccc(CNC(=O)CN(Cc2ccc(Cl)cc2)S(=O)(=O)c2ccccc2)cc1	-	-	-	-	-
CC1(c2ccc(OC(F)F)cc2)NC(=O)N(CC(=O)Nc2ccc(S(N)(=O)=O)cc2)C1=O (stereo unspecified)	-	-	-	-	-
CC(=O)Nc1ncnc2c1c(-c1ccc(Cl)cc1)nn2C(C)(C)C	-	-	-	60.6	-
CC(C)(C)NC(=O)Cn1nc(C(F)(F)F)c2c1CCCC2	-	-	-	-	-
O=C(COc1ccccc1)Nc1nc(-c2ccncc2)cs1	-	-	-	-	-
Cc1ccc(NC(=O)Cn2c(O)c(N=NC(N)=O)c3ccccc32)cc1	-	-	-	?	-
CCOc1ccc2nc(NC(=S)N(C)C)sc2c1	-	-	-	-	-
CC(C)c1cccc(C2=CC(=O)C[C@H](c3ccc4c(c3)OCO4)C2)c1	-	.	-	.	.
OC(CN1CCN(Cc2ccccc2)CC1)c1ccccc1 (stereo unspecified)	-	-	-	-	-
Cc1nn(-c2ccccc2)c(C)c1/C=N/NC(=O)CSc1nnc(SCc2ccc(Cl)cc2)s1	-	-	16.8	-	-
COc1cccc(C(=O)N/N=C(/c2ccccc2)c2ccccn2)c1	-	-	-	54.7	-
Cc1sc(NC(=O)c2ccco2)c(CN2CCN(Cc3ccccc3)CC2)c1C	-	-	-	58.9	-
SMILES	UBC13 inh	AI-2 QS modul	PP1 inh	T cruzi repl	p-CIP stab down
O=[N+]([O-])c1cc([N+](=O)[O-])c(Oc2c(F)cc(F)cc2F)cc1NN1CCCCC1	-	-	-	-	-
CN1C(C(=O)NCc2ccco2)=CC(c2ccc(F)cc2)=NS1(=O)=O	-	-	-	-	-
O=C(Nc1ccc(Cl)c(-c2nc3ccccc3[nH]2)c1)c1ccc2c(c1)OCO2	-	-	-	-	-
CCCN(Cc1nnc(-c2cccs2)o1)C(=O)c1cccc(S(=O)(=O)N2CCOCC2)c1	-	.	-	.	.
CC1=C(CCN2CCN(C(C)C)C(CCO)C2)C(C)(C)CCC1 (stereo unspecified)	-	-	-	?	-
C/C(N)=C(/C#N)C(=O)CSc1cc(C)c2cc(C)cc(C)c2n1	-	-	-	62.3	-
Cc1ccc(-c2csc3nc4c5ccccc5c(NCCCN5CCOCC5)nn4c(=O)c23)cc1	56	-	-	-	-
O=C(CCN1CCN(C/C=C/c2ccccc2)CC1)Nc1ccccc1	-	-	-	56.2	-
